The nature of data set [1]: Solubility in water. The format is physicochemical. The note with it: buffer.
The subject of data set [2] is HT-29. Briefly: Cytotoxicity against human HT29 cells after 48 hrs by sulforhodamine B assay. Type of data set: functional. The note with it: HT-29, 48 h.
Data set [3] concerns SF-295. The data set can be described thus: Cytotoxicity against human SF295 cells after 48 hrs by sulforhodamine B assay. The format is functional. Conditions: SF-295, 48 h.
Data set [4] has as its system HL-60. The data set can be described thus: Cytotoxicity against human HL60 cells after 48 hrs by sulforhodamine B assay. The format is functional. The note with it: HL-60, 48 h.
The test system of data set [5] is A549. Briefly: Cytotoxicity against human A549 cells after 48 hrs by sulforhodamine B assay. Type of data set: functional. Conditions: A549, 48 h.
Data set [6] deals with DU-145. The data set can be described thus: Cytotoxicity against human DU145 cells after 48 hrs by sulforhodamine B assay. The format is functional. The note with it: DU-145, 48 h.
Data set [7] has as its system A498. Briefly: Cytotoxicity against human A498 cells after 48 hrs by sulforhodamine B assay. Type of data set: functional. Conditions: A498, 48 h.
The subject of data set [8] is COLO 205. Briefly: Cytotoxicity against human COLO205 cells after 48 hrs by sulforhodamine B assay. Type of data set: functional. The note with it: COLO 205, 48 h.
The subject of data set [9] is OVCAR-3. Briefly: Cytotoxicity against human OVCAR3 cells after 48 hrs by sulforhodamine B assay. Type of data set: functional. The note with it: OVCAR-3, 48 h.
Data set [10] concerns MCF7. Briefly: Cytotoxicity against human MCF7 cells after 48 hrs by sulforhodamine B assay. Type of data set: functional. Conditions: MCF7, 48 h.
Data set [11] is described as follows: Inhibition of bovine brain tubulin polymerization after 30 mins by turbidimetry analysis. Further details: species or system Bos taurus. In short, it runs like this: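 Lyophilized bovine brain tubulin (97%) reconstituted to 5 mg/mL in 80 mM PIPES pH 6.9, 2 mM MgCl₂, 0.5 mM EGTA, 1.0 mM GTP and 5% glycerol. Compound in DMSO was added to this solution in a quartz cuvette at 0 °C. Assembly was followed as the rise in absorbance at 340 nm at 37 °C. IC₅₀ is the molar concentration halving the extent of assembly after 30 min.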

Data set [12] concerns NCI-H460. The data set can be described thus: Cytotoxicity against human NCI-H460 cells after 48 hrs by sulforhodamine B assay. Conditions: NCI-H460, 48 h. The format is functional.
For data set [13], the system named is DU-145. Briefly: Cytotoxicity against human DU145 cells assessed as growth inhibition at 10^-5 M after 48 hrs by sulforhodamine B assay. The format is functional. Conditions: DU-145, 48 h, read-out: GI.
Data set [14] has as its system SF-268. Briefly: Cytotoxicity against human SF268 cells assessed as growth inhibition at 10^-5 M after 48 hrs by sulforhodamine B assay. Type of data set: functional. The note with it: SF-268, 48 h, read-out: GI.
Data set [15] relates to NCI/ADR-RES. The data set can be described thus: Cytotoxicity against human NCI/ADR-RES cells assessed as growth inhibition at 10^-5 M after 48 hrs by sulforhodamine B assay. The note with it: read-out: GI. Type of data set: functional.
In data set [16] the test system is SK-MEL-28. The data set can be described thus: Cytotoxicity against human SK-MEL-28 cells assessed as growth inhibition at 10^-5 M after 48 hrs by sulforhodamine B assay. The format is functional. The note with it: SK-MEL-28, 48 h, read-out: GI.
Data set [17] deals with K562. Briefly: Cytotoxicity against human K562 cells assessed as growth inhibition at 10^-5 M after 48 hrs by sulforhodamine B assay. The note with it: K562, 48 h, read-out: GI. Type of data set: functional.
The test system of data set [18] is HCT-15. Briefly: Cytotoxicity against human HCT15 cells assessed as growth inhibition at 10^-5 M after 48 hrs by sulforhodamine B assay. Type of data set: functional. The note with it: HCT-15, 48 h, read-out: GI.
Data set [19] deals with CCRF-CEM. The data set can be described thus: Cytotoxicity against human CCRF-CEM cells assessed as growth inhibition at 10^-5 M after 48 hrs by sulforhodamine B assay. Type of data set: functional. Conditions: read-out: GI.
The test system of data set [20] is HCT-116. Briefly: Cytotoxicity against human HCT116 cells assessed as growth inhibition at 10^-5 M after 48 hrs by sulforhodamine B assay. The format is functional. Conditions: HCT-116, 48 h, read-out: GI.
Data set [21] concerns NCI-H460. The data set can be described thus: Cytotoxicity against human NCI-H460 cells assessed as growth inhibition at 10^-5 M after 48 hrs by sulforhodamine B assay. The format is functional. Conditions: NCI-H460, 48 h, read-out: GI.
For data set [22], the system named is KM12. Briefly: Cytotoxicity against human KM12 cells assessed as growth inhibition at 10^-5 M after 48 hrs by sulforhodamine B assay. The note with it: KM12, 48 h, read-out: GI. The format is functional.
In data set [23] the test system is OVCAR-5. The data set can be described thus: Cytotoxicity against human OVCAR5 cells assessed as growth inhibition at 10^-5 M after 48 hrs by sulforhodamine B assay. The format is functional. The note with it: OVCAR-5, 48 h, read-out: GI.
Data set [24] deals with MDA-MB-231. The data set can be described thus: Cytotoxicity against human MDA-MB-231/ATCC cells assessed as growth inhibition at 10^-5 M after 48 hrs by sulforhodamine B assay. Type of data set: functional. Conditions: MDA-MB-231, 48 h, read-out: GI.
Data set [25] deals with MDA-MB-435. Briefly: Cytotoxicity against human MDA-MB-435 cells assessed as growth inhibition at 10^-5 M after 48 hrs by sulforhodamine B assay. The format is functional. The note with it: MDA-MB-435, 48 h, read-out: GI.
Data set [26] deals with OVCAR-3. The data set can be described thus: Cytotoxicity against human OVCAR3 cells assessed as growth inhibition at 10^-5 M after 48 hrs by sulforhodamine B assay. Type of data set: functional. Conditions: OVCAR-3, 48 h, read-out: GI.
Data set [27] has as its system MCF7. The data set can be described thus: Cytotoxicity against human MCF7 cells assessed as growth inhibition at 10^-5 M after 48 hrs by sulforhodamine B assay. The format is functional. The note with it: MCF7, 48 h, read-out: GI.
For data set [28], the system named is UACC-62. The data set can be described thus: Cytotoxicity against human UACC62 cells assessed as growth inhibition at 10^-5 M after 48 hrs by sulforhodamine B assay. Type of data set: functional. Conditions: UACC-62, 48 h, read-out: GI.
Data set [29] deals with Hs-578T. The data set can be described thus: Cytotoxicity against human HS578T cells assessed as growth inhibition at 10^-5 M after 48 hrs by sulforhodamine B assay. Type of data set: functional. The note with it: read-out: GI.
Data set [30] concerns MDA-MB-468. The data set can be described thus: Cytotoxicity against human MDA-MB-468 cells assessed as growth inhibition at 10^-5 M after 48 hrs by sulforhodamine B assay. Type of data set: functional. Conditions: MDA-MB-468, 48 h, read-out: GI.
Data set [31] concerns A549. The data set can be described thus: Cytotoxicity against human A549/ATCC cells assessed as growth inhibition at 10^-5 M after 48 hrs by sulforhodamine B assay. Type of data set: functional. The note with it: A549, 48 h, read-out: GI.
Data set [32] deals with SF-295. Briefly: Cytotoxicity against human SF295 cells assessed as growth inhibition at 10^-5 M after 48 hrs by sulforhodamine B assay. Conditions: SF-295, 48 h, read-out: GI. The format is functional.
Data set [33] relates to NCI-H322M. The data set can be described thus: Cytotoxicity against human NCI-H322M cells assessed as growth inhibition at 10^-5 M after 48 hrs by sulforhodamine B assay. Type of data set: functional. Conditions: read-out: GI.
Data set [34] relates to UO-31. Briefly: Cytotoxicity against human UO31 cells assessed as growth inhibition at 10^-5 M after 48 hrs by sulforhodamine B assay. The format is functional. Conditions: UO-31, 48 h, read-out: GI.
For data set [35], the system named is NCI-H522. The data set can be described thus: Cytotoxicity against human NCI-H522 cells assessed as growth inhibition at 10^-5 M after 48 hrs by sulforhodamine B assay. Type of data set: functional. The note with it: NCI-H522, 48 h, read-out: GI.
For data set [36], the system named is CAKI-1. Briefly: Cytotoxicity against human Caki1 cells assessed as growth inhibition at 10^-5 M after 48 hrs by sulforhodamine B assay. Type of data set: functional. The note with it: CAKI-1, 48 h, read-out: GI.
Data set [37] has as its system SN12C. The data set can be described thus: Cytotoxicity against human SN12C cells assessed as growth inhibition at 10^-5 M after 48 hrs by sulforhodamine B assay. Type of data set: functional. The note with it: read-out: GI.
For data set [38], the system named is COLO 205. The data set can be described thus: Cytotoxicity against human COLO205 cells assessed as growth inhibition at 10^-5 M after 48 hrs by sulforhodamine B assay. The format is functional. Conditions: COLO 205, 48 h, read-out: GI.
The subject of data set [39] is OVCAR-4. Briefly: Cytotoxicity against human OVCAR4 cells assessed as growth inhibition at 10^-5 M after 48 hrs by sulforhodamine B assay. Type of data set: functional. The note with it: OVCAR-4, 48 h, read-out: GI.
Data set [40] deals with HL-60(TB). Briefly: Cytotoxicity against human HL-60(TB) cells assessed as growth inhibition at 10^-5 M after 48 hrs by sulforhodamine B assay. Conditions: HL-60, 48 h, read-out: GI. The format is functional.
Data set [41] deals with RXF 393. The data set can be described thus: Cytotoxicity against human RXF393 cells assessed as growth inhibition at 10^-5 M after 48 hrs by sulforhodamine B assay. Type of data set: functional. Conditions: RXF 393, 48 h, read-out: GI.
For data set [42], the system named is SF-539. Briefly: Cytotoxicity against human SF539 cells assessed as growth inhibition at 10^-5 M after 48 hrs by sulforhodamine B assay. The format is functional. Conditions: SF-539, 48 h, read-out: GI.
In data set [43] the test system is M14. The data set can be described thus: Cytotoxicity against human M14 cells assessed as growth inhibition at 10^-5 M after 48 hrs by sulforhodamine B assay. Conditions: M14, 48 h, read-out: GI. Type of data set: functional.
Data set [44] relates to EKVX. Briefly: Cytotoxicity against human EKVX cells assessed as growth inhibition at 10^-5 M after 48 hrs by sulforhodamine B assay. Type of data set: functional. Conditions: read-out: GI.
The test system of data set [45] is SK-MEL-2. The data set can be described thus: Cytotoxicity against human SK-MEL-2 cells assessed as growth inhibition at 10^-5 M after 48 hrs by sulforhodamine B assay. Type of data set: functional. Conditions: SK-MEL-2, 48 h, read-out: GI.
In data set [46] the test system is HCC 2998. The data set can be described thus: Cytotoxicity against human HCC2998 cells assessed as growth inhibition at 10^-5 M after 48 hrs by sulforhodamine B assay. Type of data set: functional. The note with it: HCC 2998, 48 h, read-out: GI.
Data set [47] deals with SK-OV-3. Briefly: Cytotoxicity against human SKOV3 cells assessed as growth inhibition at 10^-5 M after 48 hrs by sulforhodamine B assay. The note with it: SK-OV-3, 48 h, read-out: GI. The format is functional.

SMILES strings stand for the structures.

On to `COc1ccc(C(=O)c2cc(OC)c(OC)c(OC)c2)cc1O` [PHENSTATIN], for which, in data set [1], the solubility entry was “soluble”. Further, the concentration for 50% growth inhibition (GI50) was 1.8 µM in data set [2]; 0.052 µM in [3]; 0.031 µM in [4]; 0.29 µM in [5]; 0.034 µM in data set [6]; 0.38 µM in data set [7]. Besides, the GI50 in data set [8] came out at 4.86 µM; in [9], 0.0023 µM; in [10], 0.034 µM; in data set [12], 0.0057 µM. In data set [11], this compound came in with an IC50 of 15 µM.

For `COc1ccc(C(=O)c2cc(OC)c(OC)c(OC)c2)cc1OP(=O)([O-])[O-].[Na+].[Na+]`, in data set [1], the solubility result is reported as “soluble”.

In the case of `COc1cc2c(c(O)c1OC)C(=O)c1cc(OC)c(OC)c(OC)c1C2=O`, the inhibition of growth at 10 µM worked out at 7.83% in data set [13]; 22.2% in [14]; 20.3% in [15]; 15% in data set [16]; 0% in [17]; 0% in data set [18]. The inhibition of growth at 10 µM came out at 0% in data set [19]; 11.8% in [20]; 9.33% in data set [21]; 0% in data set [22]; 7.52% in data set [23]; 21.3% in data set [24]. The inhibition of growth at 10 µM came out at 16.9% in data set [25]; 0% in data set [26]; 26.7% in data set [27]; 6.13% in [28]; 16.9% in data set [29]; 22.4% in data set [30]. For the same compound, the inhibition of growth at 10 µM in [31] is 26.1%; in data set [32], 37.9%; in data set [33], 0%; in data set [34], 0%; in [35], 29.5%; in [36], 7.07%. Moreover, the inhibition of growth at 10 µM in [37] is 8.73%; in [38], 0%; in [39] it was 60.2%; in data set [40], 6.14%; in [41], 2.66%; in [42] it was 16.2%. For the same compound, the inhibition of growth at 10 µM was 0% in [43]; 13.5% in [44]; 0% in data set [45]; 0% in data set [46]; 9.78% in [47]. In data set [11], the IC50 was more than 100 µM.

The values are drawn from ChEMBL document CHEMBL1833921, “Synthesis and biological evaluation of phenstatin metabolites” (Bioorg Med Chem, 2011).
